Bioassay records deposited in PubChem by Sanford-Burnham Center for Chemical Genomics.
hIAP activ – human IAP activators, primary screen, biochemical, luminescence, uHTS. Intestinal-type alkaline phosphatase (Homo sapiens), P09923. activation factor at 10 µM. actives 0.16% (n = 330,000). purified human IAP, CDP-Star luminescence, 30 min; hits give high values; 1 = vehicle-only enzyme, 0 = enzyme-free background;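 active = activation factor of the enzyme at least 2-fold when tested at 20 µM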
Target sequence (P09923 whole entry, looked up): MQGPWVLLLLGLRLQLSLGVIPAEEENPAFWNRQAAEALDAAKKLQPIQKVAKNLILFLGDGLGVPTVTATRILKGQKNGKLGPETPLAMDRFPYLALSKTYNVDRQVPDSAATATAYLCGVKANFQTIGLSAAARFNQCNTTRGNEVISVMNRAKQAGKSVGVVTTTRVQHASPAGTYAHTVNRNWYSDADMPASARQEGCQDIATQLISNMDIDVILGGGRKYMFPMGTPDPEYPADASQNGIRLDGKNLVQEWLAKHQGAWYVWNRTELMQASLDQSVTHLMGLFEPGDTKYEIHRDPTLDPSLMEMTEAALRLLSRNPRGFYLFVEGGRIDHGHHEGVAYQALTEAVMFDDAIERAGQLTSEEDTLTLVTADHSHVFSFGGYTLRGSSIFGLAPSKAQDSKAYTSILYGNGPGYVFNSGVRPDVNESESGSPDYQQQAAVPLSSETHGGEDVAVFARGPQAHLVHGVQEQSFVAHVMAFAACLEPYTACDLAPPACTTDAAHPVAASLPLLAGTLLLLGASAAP
mIAP block – inhibitors of mouse IAP, primary screen, biochemical, luminescence, uHTS; intestinal alkaline phosphatase [Mus musculus]; purified mouse IAP, CDP-Star luminescence, 30 min; inhibition, % at 10 µM; actives 0.2% (n = 330,000);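 active = inhibition of at least 40% at 10 µM in the primary screen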;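 note: plate controls were DMSO with enzyme for no effect and no enzyme wells for full effect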
mIAP activ – activators of mouse IAP, primary screen, biochemical, luminescence, uHTS | muIAP, CDP-Star luminescence, 30 min; hits give high values; 1 = vehicle-only enzyme signal, 0 = enzyme-free wells | activation factor at 10 µM | actives 0.24% (n = 330,000) | AID 2805, 2010;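 active = activation factor of at least 2 at 20 µM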
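System: Mouse IAP enzyme | Also added: CDP-Star substrate | Dosing: Compounds dispensed in DMSO | Schedule: 30 min enzyme-substrate-compound incubation at room temperature | Technique: Chemiluminescence readout | Control set: DMSO-only wells and no-enzyme negative control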
bIAP activator – bovine intestinal alkaline phosphatase activators, primary screen, biochemical, bovine IAP, CDP-star luminescence; alkaline phosphatase, intestinal [Bos taurus]; purified bovine IAP, 30 min; hits give high values; fold of DMSO-control signal, blank-subtracted; activation factor at 20 µM; actives 0.17% (n = 200,000); AID 1016, 2008;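 active = activation factor of 2 or more at 20 µM, a signal rise over negative controls twice the positive control's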
hIAP inh – human IAP inhibitors, primary screen, biochemical, luminescence, uHTS. actives 0.12% (n = 330,000). purified IAP, CDP-Star luminescence, 30 min. inhibition, % at 10 µM. Intestinal-type alkaline phosphatase (Homo sapiens), P09923;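 active = inhibition reaching a set limit with compound at 10 µM in the primary screen, cut at about 35% in these data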;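 note: plate controls were DMSO wells with enzyme for no effect and no-enzyme buffer wells for full effect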
bIAP inhibitor – bovine intestinal alkaline phosphatase inhibitors, primary screen, selectivity assay for TNAP inhibitor project, biochemical, bovine IAP, CDP-star luminescence; 190,000 tested, under 10 active; inhibition, % at 20 µM; purified bovine IAP, 30 min; AID 1019, 2008;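 active = over 50% inhibition of intestinal alkaline phosphatase at 20 µM in the single-dose screen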
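System: purified bovine intestinal alkaline phosphatase (IAP) enzyme; Input: IAP diluted 1/65,000,000 in the well; Measured by: CDP-star luminescence signal; Compound dosing: 20 µM single dose; Incubation: 30 min reaction at room temperature.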
mIAP inh confirm – inhibitors of mouse IAP, confirmation, biochemical, luminescence, single concentration. AID 434971, 2010. shares compounds with mIAP block. actives 4.7% (n = 11,000). inhibition, % at 10 µM. purified mouse IAP, CDP-Star luminescence, 30 min;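 active = inhibition of at least 40% at 10 µM in either of the two replicates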;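 note: plate controls were DMSO wells with enzyme for no effect and buffer wells lacking enzyme for full effect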
An asterisk follows results filed as active; / = no result given. An excerpt weighted towards active compounds, which were near 0.77% of everything screened.

SMILES	hIAP activ	mIAP block	mIAP activ	bIAP activator	hIAP inh	bIAP inhibitor	mIAP inh confirm
Cc1ccc(CNc2ncc(-c3ccc4c(c3)OCO4)n2C)cc1	1.2	6	0.94	1.8	-19	-83	/
C[C@H]1CN([C@@H](C)CO)C(=O)c2cc(NC(=O)C3CCCCC3)ccc2O[C@H]1CN(C)Cc1ccc(-c2ccccc2)cc1	1	-11	1.1	/	-2	/	/
Cc1ccc(C)c(CN2CCC(CNC(=O)Nc3ccc(F)c(Cl)c3)CC2)c1	1.5	-235	3.4*	/	-54	/	-98
Cc1cc(C)cc(NC(=O)Nc2ccc3c(c2)N(C)C(=O)CS3)c1	1.4	-298	4*	1	-42	0	-154
C#CCOCCOCCOCCNc1nc(N2CCOCC2)nc(N2CCN(C(=O)CCCCCCCCCCNC(=O)[C@@H]([C@H](C)CC)n3cc(CCCCCN)nn3)CC2)n1	1.1	-69	1.7	/	-8	/	/
S=c1[nH]nc(-c2cccnc2)n1/N=C/C=C/c1ccco1	0.97	47*	0.53	1	3	3	60*
CCOc1ccc(NC(=S)NC(=O)/C=C/c2ccco2)cc1	1.1	9	0.91	/	-7	/	/
COc1ccc(S(=O)(=O)N(C)C[C@H]2Oc3ccc(NC(=O)NC4CCCCC4)cc3C(=O)N([C@H](C)CO)C[C@@H]2C)cc1	0.94	-373	4.7*	/	6	/	-174
C[C@H](CO)N1C[C@H](C)[C@H](CN(C)Cc2ccc(Oc3ccccc3)cc2)Oc2ccc(NC(=O)Nc3cccc4ccccc34)cc2CC1=O	1	-176	2.8*	/	0	/	-103
COc1ccc(CCNC(=O)c2cc(-c3ccccc3)c(N3CCOCC3)s2)c(OC)c1OC	1.6	-30	1.3	/	-57	/	/
N#CC1=C(N)C2=C(N3CCCCC3)CCCC2C1(C#N)C#N (centres undefined)	1	23	0.77	0.3	-2	/	40*
O=C(CCN1C(=O)C2C3CCC(C3)C2C1=O)OCC(=O)c1cccc([N+](=O)[O-])c1 (centres undefined)	0.79	18	0.82	1.4	21	-35	/
C#CCOCCOCCOCCNc1nc(N2CCOCC2)nc(N2CCN(C(=O)CCCCCCCCCCNC(=O)[C@H]([C@@H](C)CC)n3cc(CCCCN=C(N)N)nn3)CC2)n1	1.1	-154	2.5*	/	-8	/	-137
S=c1[nH]nc(-c2ccc(Cl)cc2)n1/N=C/C=C/c1ccco1	1.2	56*	0.44	/	-15	/	58*
COCCCn1c(=O)c2sccc2n(Cc2cc(C(=O)OC)ccc2OC)c1=O	1.1	1	0.99	/	-5	/	/
CCOC(=O)C1Nc2ccc(C(=O)O)cc2C2C=CCC12 (centres undefined)	1.1	14	0.86	/	-6	/	/
COc1ccccc1C(CC(=O)Nc1ccc(C)c(C)c1)c1ccc(OC(C)C)cc1 (centres undefined)	1	-114	2.1*	0.8	0	15	-106
C#CCOCCOCCOCCNc1nc(N2CCN(C(=O)CCCCCCCCCCNC(=O)[C@H](CCCCN)n3cc(C)nn3)CC2)nc(N2CCN(C(=O)CCCCCCCCCCNC(=O)[C@H](CCCN=C(N)N)n3cc(C[C@@H](C)CC)nn3)CC2)n1	1.3	-215	3.1*	/	-28	/	-295
O=C(CCCN1C(=O)C(c2ccccc2)Oc2cccnc21)NCc1ccccc1F (centres undefined)	0.94	2	0.98	/	6	/	/
O=S(=O)(c1ccc(NC(=S)N/N=C/c2ccc(O)c(O)c2)cc1)N1CCOCC1	0.66	70*	0.29	/	34	/	76*
